Most compounds without a hit are left out; they make up all but 3.7% or so of the library.
JMJD2C inh – inhibitors of GASC-1 histone demethylase, primary screen, biochemical, fluorescence, DELFIA europium; GST-JMJD2C(1-420) H3K9me3 demethylation; 330,000 tested, 0.069% active; inhibition, % at 2.35 µM; Lysine-specific demethylase 4C (Homo sapiens), Q9H3R0;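 active means more than half of a compound's replicate wells show inhibition beyond 50%, single wells judged on their own value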;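 further: signal counts dimethyl H3K9 product captured on neutravidin plate; 0% = median of DMSO wells and 100% = 0.3 times that DMSO median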
Target sequence (Q9H3R0 1-420 limits assumed): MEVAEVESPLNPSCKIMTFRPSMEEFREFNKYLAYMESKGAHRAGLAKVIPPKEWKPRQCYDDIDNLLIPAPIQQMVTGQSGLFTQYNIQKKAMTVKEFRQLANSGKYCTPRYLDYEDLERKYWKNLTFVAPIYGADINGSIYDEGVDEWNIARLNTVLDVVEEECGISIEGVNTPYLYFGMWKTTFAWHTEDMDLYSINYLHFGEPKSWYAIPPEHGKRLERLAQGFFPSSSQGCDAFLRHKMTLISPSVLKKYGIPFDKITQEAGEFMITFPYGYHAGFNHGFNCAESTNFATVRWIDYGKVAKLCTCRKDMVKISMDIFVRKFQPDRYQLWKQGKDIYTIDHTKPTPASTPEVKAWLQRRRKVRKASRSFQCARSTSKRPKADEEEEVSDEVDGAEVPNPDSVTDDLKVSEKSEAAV
AHR activator – AHR activators, primary screen, cell-based, luminescence, luciferase reporter, human. activation, % at 5 µM. AHR-responsive luciferase reporter cells. 320,000 tested, 2.5% active. Aryl hydrocarbon receptor (Homo sapiens), P35869. AID 2796, 2010; in the data active means activation above about 47%;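 further: 0% = vehicle wells and 100% = reference agonist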
SR-BI HDL uptake – inhibitors of SR-BI mediated HDL lipid uptake, primary screen, ldlA[mSR-BI] cells, fluorescence, single point; Scavenger receptor class B member 1 (Mus musculus), Q61009; 320,000 tested, 0.96% active; inhibition, % at 12.5 µM; ldlA[mSR-BI] CHO cells, DiI-HDL uptake fluorescence, 3 h;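 active means mean replicate inhibition of at least 70% and a set share of replicates each scoring 70 or more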;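 further: 0% = median of neutral control wells and 100% = median of positive control wells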
SR-BI DiI-HDL act – activators of SR-BI mediated DiI-HDL uptake, primary screen, ldlA[mSR-BI] CHO cells, DiI fluorescence. 3 h; 100 = double the neutral-control signal. activation, % at 12.5 µM. 320,000 tested, 0.096% active. AID 504775, 2011;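 active means mean replicate activation of at least 60% and every replicate at or above 60%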;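 further: 0% = median plate neutral-control signal and 100% = twice that signal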
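Assay system: CHO ldlA[mSR-BI] cells, LDL receptor-null, SR-BI overexpressing; medium: Ham's F12 with 0.5% BSA, HEPES 25 mM, pH 7.4; also added: DiI-HDL 10 µg/mL; timing: 3 h uptake period with compound, 37 °C; signal: DiI fluorescence, bottom read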
FXN GAA850 act – FXN promoter activators, primary screen, cell-based, luciferase luminescence, HEK293 lucGAA850 | HEK293 lucGAA850 FXN promoter luciferase reporter, 24 h; percent of 10 µM SAHA response | activation, % at 6 µM | 360,000 tested, 0.56% active;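 active means activation above the average of all compounds screened plus 3 SD, cutoff fixed separately per campaign, cut at about 7.5% in these data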;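 further: 0% = DMSO wells and 100% = 10 µM SAHA wells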
AHR act cf – AHR activators, confirmation, cell-based, luminescence, luciferase reporter, human; shares compounds with AHR activator; human cells, AHR-responsive luciferase reporter; activation, % at 9 µM; 2,300 tested, 87% active; AID 2845, 2010; in the data active means activation above about 49%;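 further: HepG2 hepatoma cells carrying a DRE-driven firefly luciferase reporter; 0% = vehicle wells and 100% = reference agonist wells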
PXR counter – human PXR activators, counter-screen for AHR activator project, cell-based, luciferase luminescence; shares compounds with AHR activator; cell-based PXR reporter; activation, % at 11.6 µM; 2,300 tested, 88% active; in the data active means activation above about 11%;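 further: human hepatoma DPX-2 cells expressing full-length human PXR; 0% = DMSO and 100% = reference agonist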
The depositor's hits bear a star.

`O=C1CCN(Cc2ccccc2)C=C1c1ccc(C(F)(F)F)cc1` gave JMJD2C inh 1.1, AHR activator 108.3*, SR-BI HDL uptake 27.4, SR-BI DiI-HDL act -27.4, FXN GAA850 act 2.0, AHR act cf 101.6* and PXR counter 118.6*.
CC(C)OC(=O)/C(=C/c1ccc2c(c1)c1ccccc1n2C)NC(=O)c1ccccc1 was read as JMJD2C inh 19.2, AHR activator 79.7*, SR-BI HDL uptake 28.1, SR-BI DiI-HDL act -28.1, FXN GAA850 act 0.1, AHR act cf 97.0* and PXR counter 182.9*.
Clc1nnc(N/N=C/c2ccccc2)c2ccccc12 was read as JMJD2C inh -11.9, AHR activator 81.9*, SR-BI HDL uptake -12.0, SR-BI DiI-HDL act 12.0, FXN GAA850 act 6.5, AHR act cf 109.9* and PXR counter 22.8*.
Screening CC(C)N1CCC1(C)C(=O)Nc1cccc(C#N)c1 (stereo not given) returned FXN GAA850 act 2.5.
Screening CC(=O)c1oc2ccccc2c1N returned JMJD2C inh -5.7, AHR activator 6.7, SR-BI HDL uptake 2.5, SR-BI DiI-HDL act -2.5 and FXN GAA850 act 1.2.
COc1ccccc1NC(=O)c1ccc(-c2ccc(Br)cc2)o1 was read as JMJD2C inh 12.8, AHR activator 99.0*, SR-BI HDL uptake -0.1, SR-BI DiI-HDL act 0.1, FXN GAA850 act -0.9, AHR act cf 104.9* and PXR counter 11.0*.
Screening O=C1NCCOC(=O)[C@H](Cc2ccc(F)cc2)C/C=C\C[C@H]1CC(=O)N(CCO)Cc1ccccc1 returned AHR activator -1.0, SR-BI HDL uptake 4.0, SR-BI DiI-HDL act -4.0 and FXN GAA850 act -0.6.
Screening CC/C(O)=C1\C(=O)CC(c2ccccc2)CC1=NC(C)C (stereo not given) returned JMJD2C inh -7.7, AHR activator 123.1*, SR-BI HDL uptake -8.0, SR-BI DiI-HDL act 8.0, FXN GAA850 act 1.1, AHR act cf 3.2 and PXR counter 128.4*.
Screening Clc1ccc(/C(Cc2nc3ccccc3[nH]2)=N\Nc2ccccc2)cc1 returned JMJD2C inh 5.6, AHR activator 90.6*, SR-BI HDL uptake 67.4, SR-BI DiI-HDL act -67.4, FXN GAA850 act 1.1, AHR act cf 40.4 and PXR counter 48.8*.
Screening C(=C\c1ccccn1)/c1ccccn1 returned JMJD2C inh -18.7, AHR activator 4.3, SR-BI HDL uptake 1.9, SR-BI DiI-HDL act -1.9 and FXN GAA850 act 4.5.
Screening COc1cccc(-c2csc(N3CCN(C(=S)Nc4ccccc4)CC3)n2)c1 returned JMJD2C inh -2.6, AHR activator 7.9, SR-BI HDL uptake 67.9, SR-BI DiI-HDL act -67.9 and FXN GAA850 act 1.5.
For CCC(=O)Oc1ccc(C2NC(=O)c3ccccc3O2)cc1OC (stereo not given) the results were JMJD2C inh 37.3, AHR activator -0.1, SR-BI HDL uptake -13.7, SR-BI DiI-HDL act 13.7 and FXN GAA850 act 1.5.
`O=c1c2[nH]c3cccc(Cl)c3c2ncn1Cc1ccncc1` gave AHR activator 84.0*, SR-BI HDL uptake -16.4, SR-BI DiI-HDL act 16.4, FXN GAA850 act -0.8, AHR act cf 73.7* and PXR counter 19.1*.
O=C(Nc1ccc2c(c1)OCCO2)c1cc2sccc2n1Cc1ccccc1 was read as JMJD2C inh -9.1, AHR activator 26.4, SR-BI HDL uptake 53.6, SR-BI DiI-HDL act -53.6 and FXN GAA850 act -5.8.
For COc1cc(C(=S)N2CCOCC2)ccc1OC(=O)c1ccccc1[N+](=O)[O-] the results were JMJD2C inh -2.0, AHR activator 3.3, SR-BI HDL uptake 23.6, SR-BI DiI-HDL act -23.6 and FXN GAA850 act 0.3.
Screening CSc1sccc1/C=C(/C#N)C(=O)c1ccco1 returned JMJD2C inh -0.3, AHR activator 2.4, SR-BI HDL uptake -9.1, SR-BI DiI-HDL act 9.1 and FXN GAA850 act 1.0.
Screening Cc1cccc2c1-c1sc(C(=O)Nc3nccs3)cc1CO2 returned JMJD2C inh -2.4, AHR activator 149.0*, SR-BI HDL uptake 66.4, SR-BI DiI-HDL act -66.4, FXN GAA850 act -1.2, AHR act cf 110.5* and PXR counter 21.8*.
Screening COc1nc(-c2ccccc2)cc(-c2ccc(OC)c(OC)c2)n1 returned JMJD2C inh -9.9, AHR activator 17.4, SR-BI HDL uptake 54.9, SR-BI DiI-HDL act -54.9 and FXN GAA850 act 0.8.
O=c1c2ccccc2nc(-c2ccoc2)n1CCc1ccccc1 was read as JMJD2C inh 4.2, AHR activator 124.6*, SR-BI HDL uptake 5.7, SR-BI DiI-HDL act -5.7, FXN GAA850 act 1.1, AHR act cf 102.1* and PXR counter 40.9*.
`N#Cc1cc(O)c(-n2nnc3ccccc32)cc1C#N` gave JMJD2C inh -9.4, AHR activator 6.9, SR-BI HDL uptake -9.0, SR-BI DiI-HDL act 9.0 and FXN GAA850 act 0.0.
`Cn1c(=O)c([N+](=O)[O-])c(NCCCn2ccnc2)c2ccccc21` gave JMJD2C inh -25.7, AHR activator 79.8*, SR-BI HDL uptake -16.5, SR-BI DiI-HDL act 16.5, FXN GAA850 act -0.9, AHR act cf 110.1* and PXR counter 27.3*.
For Cc1cc(N2CCCCC2)nc(-c2ccc(Br)cc2)n1 the results were JMJD2C inh -26.6, AHR activator 80.1*, SR-BI HDL uptake 50.4, SR-BI DiI-HDL act -50.4, FXN GAA850 act 3.2, AHR act cf 108.8* and PXR counter 3.2.
Screening Cc1cc(NC(=O)C2Oc3ccccc3OC2C)no1 (stereo not given) returned JMJD2C inh 12.0, AHR activator 16.0, SR-BI HDL uptake -0.6, SR-BI DiI-HDL act 0.6 and FXN GAA850 act 3.7.
`COCCCNC(=S)NNC(=O)c1cccnc1` gave JMJD2C inh -24.8, AHR activator 108.2*, SR-BI HDL uptake -9.3, SR-BI DiI-HDL act 9.3, FXN GAA850 act -0.6, AHR act cf 32.8 and PXR counter 6.5.
`C=CCOC(=O)c1c(C)nc2cc3c(cc2c1C)OCO3` gave JMJD2C inh -1.7, AHR activator 107.9*, SR-BI HDL uptake -8.4, SR-BI DiI-HDL act 8.4, FXN GAA850 act 2.6, AHR act cf 56.5* and PXR counter 53.2*.
`[O-][n+]1onc2c3cc(-c4ccccc4)nnc3ccc21` gave JMJD2C inh -0.3, AHR activator 88.1*, SR-BI HDL uptake 10.9, SR-BI DiI-HDL act -10.9, FXN GAA850 act 6.1 and AHR act cf 107.6*.

Bioassay records as filed in PubChem BioAssay.
